Source: ChEMBL document CHEMBL5034002, “Benzoheterocyclic Oxime Carbamates Active against Mycobacterium tuberculosis: Synthesis, Structure-Activity Relationship, Metabolism, and Biology Triaging” (J Med Chem, 2021)
≈ marks a conversion by molar mass, not a printed value. Calls of active or inactive are those of the source. The calls are words filed in the database; no cut-off is given here.

Experiments:
[1] = tested on: Mycobacterium tuberculosis; assay: Antitubercular activity against Mycobacterium tuberculosis H37RvMA incubated for 14 days in GAST/FE medium by Alamar blue assay; format: functional; conditions: 336 h, time 14 day
In short: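 Mtb H37RvMa grown in GAST/Fe medium, 14 day incubation with compound, growth read by Alamar Blue.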

CHO = assay: Cytotoxicity against CHO cells; format: cell-based; conditions: Cricetulus griseus
In short: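 Cytotoxicity measured on Chinese hamster ovary (CHO) cells.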

[2] = Kinetic solubility of the compound in pH 6.5; format: physicochemical; conditions: buffer, read-out: Kinetic_solubility
[3] = tested on: Mycobacterium tuberculosis; assay: Antitubercular activity against Mycobacterium tuberculosis H37RvMA infected in THP-1 cells assessed as intracellular bacterial growth at 10 uM measured over 6 days; format: functional, organism-based; conditions: time 6.0 day
In short: (§1)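 THP-1 macrophages infected in vitro with Mtb H37RvMa, then treated with compound over 6 days (10 μM, or increasing concentrations up to 80 μM). Intracellular bacterial growth was compared with untreated control at day 6 post treatment by one-way ANOVA with Dunnett's test.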

Acinetobacter baumannii = assay: Antibacterial activity against Acinetobacter baumannii ATCC 19606; format: functional
Enterobacter cloacae = assay: Antibacterial activity against Enterobacter cloacae; format: functional
[4] = Stability in human liver microsomes assessed as compound remaining after 30 mins; format: ADME, Microsome; conditions: read-out: Stability
[5] = tested on: Mycobacterium tuberculosis; assay: Antitubercular activity against Mycobacterium tuberculosis H37RvMA incubated for 14 days in 7H9/OHADC medium by Alamar blue assay; format: functional; conditions: 336 h, time 14 day
Escherichia coli = assay: Antibacterial activity against Escherichia coli ATCC 25922; format: functional
Staphylococcus aureus = assay: Antibacterial activity against Staphylococcus aureus ATCC 25923; format: functional
Klebsiella pneumoniae = assay: Antibacterial activity against Klebsiella pneumoniae BAA-1705; format: functional; conditions: ATCC BAA-1705
[6] = Stability in mouse liver microsomes assessed as compound remaining after 30 mins; format: ADME, Microsome; conditions: read-out: Stability
Pseudomonas aeruginosa = assay: Antibacterial activity against Pseudomonas aeruginosa ATCC 27853; format: functional
[7] = Stability in rat liver microsomes assessed as compound remaining after 30 mins; format: ADME, Microsome; conditions: read-out: Stability
[8] = target: Voltage-gated inwardly rectifying potassium channel KCNH2 (Homo sapiens, UniProt Q12809); assay: Inhibition of human ERG by Ionworks electrophysiology assay
In short: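 hERG inhibition measured by electrophysiology on IonWorks HT.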

[9] = tested on: Mycobacterium tuberculosis; assay: Drug degradation in Mycobacterium tuberculosis H37RvMA at 0.1 uM incubated over 96 hrs by LC-MS/MS analysis; format: functional, organism-based
In short: (§2)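 Compound at 0.1 μM in 7H9/OADC medium was added to log-phase Mtb H37RvMa culture and sampled over 96 h, earliest at 3 h. Controls were heat-killed culture and sterile medium. Analysis by LC-MS/MS as analyte/internal standard peak area ratio, expressed as % of mean time-zero ratio. One-way ANOVA with Dunnett's test against medium control at each time point.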

[10] = Stability in human liver S9 fraction assessed as compound remaining after 40 mins; format: ADME, subcellular; conditions: read-out: Stability
[11] = tested on: Mycobacterium tuberculosis; assay: Antitubercular activity against Mycobacterium tuberculosis H37RvMA infected in THP-1 cells assessed as intracellular bacterial growth measured over 6 days; format: functional, organism-based; conditions: dose 10-80 µM, time 6.0 day; in short: as §1
[12] = tested on: Mycobacterium tuberculosis; assay: Antitubercular activity against Mycobacterium tuberculosis H37RvMA infected in THP-1 cells assessed as intracellular bacterial growth at 80 uM measured over 6 days; format: functional, organism-based; conditions: time 6.0 day; in short: as §1
[13] = tested on: Mycobacterium tuberculosis; assay: Drug degradation in Mycobacterium tuberculosis H37RvMA assessed as compound hydrolysis at 0.1 uM incubated over 96 hrs by LC-MS/MS analysis; format: functional, organism-based; in short: as §2

Sequence of Voltage-gated inwardly rectifying potassium channel KCNH2 (Q12809 whole entry): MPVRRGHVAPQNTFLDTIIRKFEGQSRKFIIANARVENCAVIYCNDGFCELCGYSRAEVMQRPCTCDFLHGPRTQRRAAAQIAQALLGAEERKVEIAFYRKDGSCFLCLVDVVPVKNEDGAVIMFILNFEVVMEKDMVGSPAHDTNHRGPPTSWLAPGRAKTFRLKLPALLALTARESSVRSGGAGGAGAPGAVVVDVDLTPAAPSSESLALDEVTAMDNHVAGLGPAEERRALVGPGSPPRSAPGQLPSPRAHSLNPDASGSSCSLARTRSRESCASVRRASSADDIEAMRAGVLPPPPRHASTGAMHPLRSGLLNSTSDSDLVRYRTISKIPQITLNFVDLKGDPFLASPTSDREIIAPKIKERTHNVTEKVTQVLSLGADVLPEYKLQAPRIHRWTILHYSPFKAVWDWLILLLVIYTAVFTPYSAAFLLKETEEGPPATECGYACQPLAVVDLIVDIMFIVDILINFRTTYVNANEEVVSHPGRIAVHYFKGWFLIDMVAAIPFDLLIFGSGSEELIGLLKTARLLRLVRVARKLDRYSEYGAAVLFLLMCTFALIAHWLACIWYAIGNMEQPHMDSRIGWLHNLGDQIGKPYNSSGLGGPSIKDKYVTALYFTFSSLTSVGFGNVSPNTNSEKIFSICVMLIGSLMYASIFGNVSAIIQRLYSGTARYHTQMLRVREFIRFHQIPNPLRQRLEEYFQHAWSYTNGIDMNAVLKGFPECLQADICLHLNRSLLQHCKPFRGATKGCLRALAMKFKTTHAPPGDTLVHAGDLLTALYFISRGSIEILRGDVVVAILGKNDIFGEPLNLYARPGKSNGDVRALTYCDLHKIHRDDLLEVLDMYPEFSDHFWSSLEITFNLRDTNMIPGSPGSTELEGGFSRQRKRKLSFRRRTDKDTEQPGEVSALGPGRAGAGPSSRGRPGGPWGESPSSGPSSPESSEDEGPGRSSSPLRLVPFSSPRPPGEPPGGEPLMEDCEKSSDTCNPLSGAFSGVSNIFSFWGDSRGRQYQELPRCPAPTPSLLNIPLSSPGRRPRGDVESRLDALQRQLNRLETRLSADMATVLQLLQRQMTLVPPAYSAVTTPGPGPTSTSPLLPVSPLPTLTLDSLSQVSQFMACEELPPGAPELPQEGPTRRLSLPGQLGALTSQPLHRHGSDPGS

## CCCO/N=C(\C#N)c1nc2ccccc2s1
[1]
  MIC: > 160 µM

## N#C/C(=N\OCc1ccccc1)c1nc2ccccc2s1
[1]
  MIC: 20 µM (≈ 5.87 µg/mL)

## Cc1nnc(/C(=N\O)c2nc3ccccc3s2)s1
CHO
  IC50: 38 µM
[1]
  MIC: 2.5 µM (≈ 0.691 µg/mL)

## CN(C)C(=O)O/N=C(\C#N)c1nc2ccccc2[nH]1
[2]
  solubility kinetic: 29 µM (≈ 7.46 µg/mL)
[1]
  MIC: 9.4 µM (≈ 2.42 µg/mL)

## Cc1nc(/C(=N\O)c2nc3ccccc3s2)no1
[1]
  MIC: > 160 µM

## Cc1ccc2nc(/C(C#N)=N/OC(=O)N(C)C)oc2c1
[3]
  Activity: inactive
CHO
  IC50: > 100 µM
[1]
  MIC: < 0.16 µM

## OC(O)(c1nc2ccccc2s1)C(F)(F)F
[2]
  solubility kinetic: 184 µM (≈ 45.9 µg/mL)
[1]
  MIC: > 50 µM

## O/N=C(/c1nc2ccccc2s1)C1CCCC1
CHO
  IC50: 83.5 µM
[1]
  MIC: > 125 µM

## NNC(=O)c1ccncc1 [ISONIAZID]
[1]
  MIC: 0.14 µM (≈ 0.0192 µg/mL)

## O/N=C(\c1nnc(C(F)(F)F)s1)c1nc2ccccc2s1
Acinetobacter baumannii
  MIC: > 125 µM
Enterobacter cloacae
  MIC: > 125 µM
[4]
  remaining at 0.5 h: > 99%
[5]
  MIC: 1.2 µM (≈ 0.396 µg/mL)
[2]
  solubility kinetic: 67 µM (≈ 22.1 µg/mL)
Escherichia coli
  MIC: > 125 µM
Staphylococcus aureus
  MIC: > 125 µM
CHO
  IC50: 15.6 µM
[1]
  MIC: 0.78 µM (≈ 0.258 µg/mL)
Klebsiella pneumoniae
  MIC: > 125 µM
[6]
  remaining at 0.5 h: 71%
Pseudomonas aeruginosa
  MIC: > 125 µM
[7]
  remaining at 0.5 h: 86%

## CCOC(=O)CO/N=C(\C#N)c1nc2ccccc2s1
[1]
  MIC: > 160 µM

## CN(C)C(=O)O/N=C(\C#N)c1nc2ccc(C(F)(F)F)cc2o1
CHO
  IC50: 46.3 µM
[1]
  MIC: < 0.24 µM

## N#C/C(=N\OCc1cccnc1)c1nc2ccccc2s1
[1]
  MIC: > 160 µM

## CN(C)C(=O)O/N=C(\C#N)c1nc2cc(F)ccc2o1
[1]
  MIC: < 0.24 µM

## N#C/C(=N\O)c1ccccn1
[2]
  solubility kinetic: 202 µM (≈ 29.7 µg/mL)
[1]
  MIC: > 50 µM

## CN(C)C(=O)O/N=C(\C#N)c1nc2ccccc2s1
CHO
  IC50: > 100 µM
[1]
  MIC: < 0.16 µM

## O/N=C(/c1nc2ccccc2s1)C1CCCCC1
CHO
  IC50: 51.6 µM
[1]
  MIC: > 125 µM

## CN(C)C(=O)O/N=C(\C#N)c1nc2ccc(Br)cc2o1
CHO
  IC50: > 100 µM
[1]
  MIC: < 0.24 µM

## Nc1nonc1-c1nc2ccccc2s1
[2]
  solubility kinetic: 5 µM (≈ 1.09 µg/mL)
[1]
  MIC: > 50 µM

## Cc1nnc(/C(=N\O)c2nc3ccccc3s2)o1
[1]
  MIC: 160 µM (≈ 41.6 µg/mL)

## CN(C)C(=O)O/N=C(\C#N)c1nc2cc(Cl)ccc2o1
CHO
  IC50: > 100 µM
[1]
  MIC: < 0.24 µM

## O/N=C(\c1ccc2ncsc2c1)c1nc2ccccc2s1
CHO
  IC50: > 50 µM
[1]
  MIC: > 125 µM

## O/N=C/c1nc2ccccc2s1
[1]
  MIC: > 160 µM

## O/N=C(\c1cnccn1)c1nc2ccccc2s1
CHO
  IC50: 11.7 µM
[1]
  MIC: 3.6 µM (≈ 0.923 µg/mL)

## N#C/C(=N\O)c1nc2ccccc2s1
CHO
  IC50: > 100 µM
[1]
  MIC: > 160 µM

## CN(C)C(=O)O/N=C(\C#N)c1nc2ccc([N+](=O)[O-])cc2o1
CHO
  IC50: 46.8 µM
[1]
  MIC: < 0.24 µM

## CN(C)S(=O)(=O)O/N=C(\C#N)c1nc2ccccc2s1
CHO
  IC50: 91.3 µM
[1]
  MIC: 0.3 µM (≈ 0.0931 µg/mL)

## COC(=O)c1ccc2nc(/C(C#N)=N/OC(=O)N(C)C)oc2c1
CHO
  IC50: 7.05 µM
[1]
  MIC: < 0.24 µM

## CO/N=C(\C#N)c1nc2ccccc2s1
[1]
  MIC: 160 µM (≈ 34.8 µg/mL)

## N#C/C(=N\[O-])c1ccccc1.[Na+]
[2]
  solubility kinetic: 56 µM
[1]
  MIC: > 50 µM

## CN(C)C(=O)O/N=C(\C#N)c1ccccn1
[2]
  solubility kinetic: 175 µM (≈ 38.2 µg/mL)
[1]
  MIC: 9.4 µM (≈ 2.05 µg/mL)

## N#C/C(=N\OCc1ccccn1)c1nc2ccccc2s1
[1]
  MIC: > 160 µM

## Cc1cnc(/C(=N\O)c2nc3ccccc3s2)s1
CHO
  IC50: 29 µM
[1]
  MIC: 3.13 µM (≈ 0.862 µg/mL)

## O/N=C(/c1nc2ccccc2s1)C(F)(F)F
[1]
  MIC: 37 µM (≈ 9.11 µg/mL)

## CS(=O)(=O)O/N=C(\C#N)c1nc2ccccc2s1
[1]
  MIC: 0.5 µM (≈ 0.141 µg/mL)

## [O-][n+]1onc(-c2nc3ccccc3s2)c1-c1nc2ccccc2s1
[2]
  solubility kinetic: < 5 µM
[1]
  MIC: > 50 µM

## N#C/C(=N\O)c1nc2ccccc2o1
[3]
  Activity: inactive
[1]
  MIC: > 160 µM

## CN(C)C(=O)O/N=C(\C#N)c1nc2ccccc2o1
Acinetobacter baumannii
  MIC: > 125 µM
Enterobacter cloacae
  MIC: > 125 µM
[3]
  Activity: inactive
[4]
  remaining at 0.5 h: > 99%
[5]
  MIC: 0.6 µM (≈ 0.155 µg/mL)
[8]
  IC50: > 33 µM
[2]
  solubility kinetic: 18 µM (≈ 4.65 µg/mL)
Escherichia coli
  MIC: > 125 µM
Staphylococcus aureus
  MIC: > 125 µM
[9]
  Drug degradation: Unstable
CHO
  IC50: > 100 µM
[1]
  MIC: 0.3 µM (≈ 0.0775 µg/mL)
[10]
  remaining at 40 min: 60%
Klebsiella pneumoniae
  MIC: > 125 µM
[6]
  remaining at 0.5 h: > 99%
Pseudomonas aeruginosa
  MIC: > 125 µM
[7]
  remaining at 0.5 h: 98%

## C/C(=N\O)c1nc2ccccc2s1
CHO
  IC50: > 100 µM
[1]
  MIC: > 125 µM

## CN(C)C(=O)O/N=C(\C#N)c1nc2ccc(F)cc2o1
CHO
  IC50: > 100 µM
[1]
  MIC: < 0.24 µM

## Cc1ccc2oc(/C(C#N)=N/OC(=O)N(C)C)nc2c1
CHO
  IC50: > 100 µM
[1]
  MIC: < 0.24 µM

## Cc1ccc2nc(/C(C#N)=N/O)oc2c1
[3]
  Activity: inactive
[9]
  Drug degradation: Unstable
CHO
  IC50: > 100 µM
[1]
  MIC: > 160 µM

## Cc1ccc2nc(/C(C#N)=N/OS(=O)(=O)N(C)C)oc2c1
[1]
  MIC: 5 µM (≈ 1.54 µg/mL)

## N#C/C(=N\OCc1ccncc1)c1nc2ccccc2s1
[1]
  MIC: 20 µM (≈ 5.89 µg/mL)

## O/N=C(\c1ccccc1)c1nc2ccccc2s1
CHO
  IC50: > 100 µM
[1]
  MIC: > 50 µM

## CN(C)C(=O)O/N=C(\C#N)c1nc2cc(Br)ccc2o1
[1]
  MIC: < 0.24 µM

## Cc1cccc2oc(/C(C#N)=N/OC(=O)N(C)C)nc12
CHO
  IC50: > 100 µM
[1]
  MIC: < 0.24 µM

## CO[C@H]1/C=C/O[C@@]2(C)Oc3c(C)c(O)c4c(O)c(c(/C=N/N5CCN(C)CC5)c(O)c4c3C2=O)NC(=O)/C(C)=C\C=C\[C@H](C)[C@H](O)[C@@H](C)[C@@H](O)[C@@H](C)[C@H](OC(C)=O)[C@@H]1C [RIFAMPIN]
[1]
  MIC: 0.009 µM (≈ 0.00741 µg/mL)

## CN(C)C(=O)O/N=C(\C#N)c1ccccc1
[1]
  MIC: 9.4 µM (≈ 2.04 µg/mL)

## CC(=O)Nc1ccc2nc(/C(C#N)=N/OC(=O)N(C)C)oc2c1
CHO
  IC50: > 100 µM
[1]
  MIC: 5.2 µM (≈ 1.64 µg/mL)

## ON=C(c1nc2ccccc2s1)c1nc2ccccc2s1
CHO
  IC50: > 100 µM
[1]
  MIC: 0.8 µM (≈ 0.249 µg/mL)

## O/N=C(\c1cnco1)c1nc2ccccc2s1
CHO
  IC50: > 100 µM
[1]
  MIC: 50 µM (≈ 12.3 µg/mL)

## CON=C(c1nc2ccccc2s1)c1nc2ccccc2s1
CHO
  IC50: > 50 µM
[1]
  MIC: > 125 µM

## CN(C)C(=O)CO/N=C(\C#N)c1nc2ccccc2s1
[1]
  MIC: > 160 µM

## CN(C)C(=O)O/N=C(\C#N)c1nc2ccc(Cl)cc2o1
[3]
  Activity: inactive
[11]
  Activity: Dose-Dependent Effect
[12]
  Activity: Active
[13]
  Drug degradation: Unstable
CHO
  IC50: > 100 µM
[1]
  MIC: < 0.24 µM
